Test results reported in ChEMBL document CHEMBL4261499, “Chiral disubstituted piperidinyl ureas: a class of dual diacylglycerol lipase-α and ABHD6 inhibitors” (Medchemcomm, 2017).
The source made the active and inactive calls. The rule behind the calls is not given here.

Tests used:
Assay type in all cases: tissue-based
Mus musculus [1] = organism: Mus musculus; assay: Inhibition of MB064 labelling of ABHD16A in mouse brain homogenates at 10 uM pretreated for 30 mins followed by MB064 addition and measured after 20 mins by activity based protein profiling assay
In short: (§1)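 Mouse brain membrane proteome preincubated 30 min with inhibitor (10 μM), then labelled with MB064 probe (0.25 μM, 20 min). Readout by gel-based competitive ABPP. Band intensities corrected for protein loading per lane from Coomassie staining. Means ± SEM, n = 3.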

[2] = target: T1, Epoxide hydrolase 4 (Mus musculus) (UniProt Q6IE26); assay: Inhibition of MB064 labelling of ABHD7 in mouse brain homogenates at 10 uM pretreated for 30 mins followed by MB064 addition and measured after 20 mins by activity based protein profiling assay; in short: as §1
T1 sequence (whole entry): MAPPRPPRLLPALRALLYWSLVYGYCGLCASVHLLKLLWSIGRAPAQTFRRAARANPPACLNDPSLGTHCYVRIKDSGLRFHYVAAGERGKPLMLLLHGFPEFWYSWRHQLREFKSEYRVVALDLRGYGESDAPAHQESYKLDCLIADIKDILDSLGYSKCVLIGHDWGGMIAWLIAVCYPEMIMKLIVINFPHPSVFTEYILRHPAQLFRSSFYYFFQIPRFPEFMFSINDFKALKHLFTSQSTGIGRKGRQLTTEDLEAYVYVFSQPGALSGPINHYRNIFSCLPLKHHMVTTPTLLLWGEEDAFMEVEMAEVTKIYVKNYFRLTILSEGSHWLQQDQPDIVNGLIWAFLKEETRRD

Mus musculus [3] = organism: Mus musculus; assay: Inhibition of FP-TAMRA labelling of KIAA1363 in mouse brain homogenates at 10 uM pretreated for 30 mins followed by FP-TAMRA addition and measured after 20 mins by activity based protein profiling assay
In short: (§2)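 Mouse brain membrane proteome (2 mg mL-1) preincubated 30 min at r.t. with inhibitor (10 μM) or DMSO vehicle, then labelled with TAMRA-FP, 500 nM final, 20 min at r.t. Reaction quenched with Laemmli sample buffer. Readout by gel-based competitive ABPP with Coomassie staining as loading control.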

[4] = target: T2, Monoglyceride lipase (Mus musculus) (UniProt O35678); assay: Inhibition of FP-TAMRA labelling of MAGL in mouse brain homogenates at 10 uM pretreated for 30 mins followed by FP-TAMRA addition and measured after 20 mins by activity based protein profiling assay; in short: as §2
T2 sequence (whole entry): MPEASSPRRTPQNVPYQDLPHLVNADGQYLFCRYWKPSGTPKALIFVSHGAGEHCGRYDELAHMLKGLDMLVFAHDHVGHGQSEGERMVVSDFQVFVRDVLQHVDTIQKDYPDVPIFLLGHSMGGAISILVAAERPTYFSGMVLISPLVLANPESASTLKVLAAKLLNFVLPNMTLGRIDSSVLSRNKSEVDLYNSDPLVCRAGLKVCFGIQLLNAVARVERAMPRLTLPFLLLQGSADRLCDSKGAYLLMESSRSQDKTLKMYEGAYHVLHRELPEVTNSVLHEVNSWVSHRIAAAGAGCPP

Mus musculus [5] = organism: Mus musculus; assay: Inhibition of FP-TAMRA labelling of FAAH in mouse brain homogenates at 10 uM pretreated for 30 mins followed by FP-TAMRA addition and measured after 20 mins by activity based protein profiling assay; in short: as §2
[6] = target: 1-acylglycerol-3-phosphate O-acyltransferase ABHD5 (Mus musculus) (UniProt Q9DBL9); assay: Inhibition of MB064 labelling of ABHD5 in mouse brain homogenates at 10 uM pretreated for 30 mins followed by MB064 addition and measured after 20 mins by activity based protein profiling assay; in short: as §1
[7] = target: T3, Monoacylglycerol lipase ABHD6 (Mus musculus) (UniProt Q8R2Y0); assay: Inhibition of MB064 labelling of ABHD6 in mouse brain homogenates at 10 uM pretreated for 30 mins followed by MB064 addition and measured after 20 mins by activity based protein profiling assay relative to control; in short: as §1
T3 sequence (whole entry): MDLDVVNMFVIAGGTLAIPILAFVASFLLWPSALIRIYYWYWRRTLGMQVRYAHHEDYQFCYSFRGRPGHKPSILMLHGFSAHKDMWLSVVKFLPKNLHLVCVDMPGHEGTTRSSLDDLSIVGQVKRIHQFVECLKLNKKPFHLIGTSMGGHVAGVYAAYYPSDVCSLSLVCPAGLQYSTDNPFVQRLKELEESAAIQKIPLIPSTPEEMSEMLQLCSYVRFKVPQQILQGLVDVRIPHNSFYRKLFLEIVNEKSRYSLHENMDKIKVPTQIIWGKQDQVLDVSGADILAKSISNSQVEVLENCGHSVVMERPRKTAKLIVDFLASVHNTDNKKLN

[8] = target: T4, Triacylglycerol hydrolase DDHD2 (Mus musculus) (UniProt Q80Y98); assay: Inhibition of MB064 labelling of DDHD2 in mouse brain homogenates at 10 uM pretreated for 30 mins followed by MB064 addition and measured after 20 mins by activity based protein profiling assay; in short: as §1
T4 sequence (whole entry): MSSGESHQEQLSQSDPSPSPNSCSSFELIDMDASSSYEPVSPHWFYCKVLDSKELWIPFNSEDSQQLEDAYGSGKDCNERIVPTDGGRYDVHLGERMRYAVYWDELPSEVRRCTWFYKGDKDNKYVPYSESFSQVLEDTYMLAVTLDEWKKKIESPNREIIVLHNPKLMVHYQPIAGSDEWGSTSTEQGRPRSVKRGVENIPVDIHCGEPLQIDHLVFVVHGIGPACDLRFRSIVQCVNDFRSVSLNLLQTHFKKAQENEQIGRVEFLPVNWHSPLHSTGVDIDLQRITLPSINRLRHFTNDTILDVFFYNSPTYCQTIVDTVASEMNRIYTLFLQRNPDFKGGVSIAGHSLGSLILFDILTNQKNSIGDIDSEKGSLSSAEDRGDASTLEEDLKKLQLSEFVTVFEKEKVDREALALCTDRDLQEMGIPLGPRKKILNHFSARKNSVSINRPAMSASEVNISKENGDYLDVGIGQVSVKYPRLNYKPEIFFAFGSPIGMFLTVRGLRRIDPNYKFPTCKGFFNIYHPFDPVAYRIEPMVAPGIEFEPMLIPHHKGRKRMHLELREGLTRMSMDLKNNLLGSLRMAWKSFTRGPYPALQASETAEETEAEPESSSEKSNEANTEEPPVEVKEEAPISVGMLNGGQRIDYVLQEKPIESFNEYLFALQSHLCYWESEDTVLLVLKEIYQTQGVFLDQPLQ

1-acylglycerol-3-phosphate O-acyltransferase ABHD5 (Mus musculus), sequence (Q9DBL9 whole entry, looked up): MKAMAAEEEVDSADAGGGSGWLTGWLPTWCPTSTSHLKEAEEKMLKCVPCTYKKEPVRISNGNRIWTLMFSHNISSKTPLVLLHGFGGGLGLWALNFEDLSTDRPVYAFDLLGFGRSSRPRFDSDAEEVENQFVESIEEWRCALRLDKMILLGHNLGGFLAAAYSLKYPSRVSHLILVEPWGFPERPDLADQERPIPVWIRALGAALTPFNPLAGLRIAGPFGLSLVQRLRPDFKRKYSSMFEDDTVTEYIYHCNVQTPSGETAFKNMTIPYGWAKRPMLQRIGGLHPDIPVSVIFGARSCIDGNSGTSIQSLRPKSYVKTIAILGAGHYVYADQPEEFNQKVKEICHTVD

O=C(N1CCC=C[C@@H]1COCc1ccccc1)n1cc(-c2ccccc2)nn1 was tested, and the inhibition (Mus musculus [1]) was “Active”, the inhibition [2] was “Active” and the inhibition (Mus musculus [3]) was “Active”. For the same compound, the inhibition [4] was “Active”, the inhibition (Mus musculus [5]) was “Active” and the inhibition [6] was “Active”. The inhibition [7] was 89% and the inhibition [8] was “Active”.
For O=C(N1CCC=C[C@@H]1COCc1ccccc1)n1cc(-c2ccc([N+](=O)[O-])cc2)nn1, the inhibition (Mus musculus [1]) was “Active”, the inhibition [2] was “Active” and the inhibition (Mus musculus [3]) was “Active”. The inhibition [4] was “Active”, the inhibition (Mus musculus [5]) was “Active” and the inhibition [6] was “Active”. For the same compound, the inhibition [7] was 93% and the inhibition [8] was “Active”.
With O=C(N1C[C@@H](O)C=C[C@@H]1COCc1ccccc1)n1cc(-c2ccc(-c3ccccc3)cc2)nn1 the inhibition (Mus musculus [1]) was “Active”, the inhibition [2] was “Active” and the inhibition (Mus musculus [3]) was “Active”. For the same compound, the inhibition [4] was “Active”, the inhibition (Mus musculus [5]) was “Active” and the inhibition [6] was “Active”. The inhibition [7] was 95% and the inhibition [8] was “Active”.
For O=C(N1CCC=C[C@@H]1COCc1ccccc1)n1cc(-c2ccc(Br)cc2)nn1, the inhibition [7] was 94% and the inhibition [8] was “Active”.
In the case of O=C(N1CCCC[C@@H]1COCc1ccccc1)n1cc(-c2ccc(-c3ccccc3)cc2)nn1, the inhibition [7] is reported as 96% and the inhibition [8] is reported as “Active”.
In the case of O=C(N1CCC=C[C@@H]1COCc1ccccc1)n1cc(-c2ccc(Oc3ccccc3)cc2)nn1, the inhibition [7] is reported as 86% and the inhibition [8] is reported as “Active”.
With O=C(N1CCC=C[C@@H]1COCc1ccccc1)n1cc(-c2ccc(-c3ccccc3)cc2)nn1 the inhibition [7] was 96% and the inhibition [8] was “Active”.
